Results from ChEMBL document CHEMBL1157714, “Synthesis, anti-HIV and anti-oxidant activities of caffeoyl 5,6-anhydroquinic acid derivatives” (Bioorg Med Chem, 2010).
≈ marks a conversion by molar mass, not a printed value.

Tests used:
[1] = system: Radical scavenging activity; assay: Antioxidant activity assessed as DPPH radical scavenging activity; format: functional
Outline: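 Each well held 10 µl compound in DMSO plus 190 µl of 0.1 mM DPPH in ethanol. After 20 min at rt, absorbance was read at 540 nm. Effective rate % was computed, each compound was tested at 4 concentrations, and EC50 was derived from a plot of effective rate % against concentration.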

MT4 = assay: Cytotoxicity against human MT4 cells after 5 days; format: cell-based; conditions: mt4, 120 h
Outline: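 Over a 5-day culture in RPMI-1640 with graded compound concentrations, MT-4 cell growth was checked by optical microscopy. The cytotoxic concentration (CC) was the concentration that reduced MT-4 viability.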

[2] = Antioxidant activity assessed as SOD-like activity by WST1 assay; format: functional
Outline: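 SOD Assay Kit-WST in 96-well plates. Compound in DMSO was mixed with WST working solution, and the reaction was started with xanthine oxidase. After 20 min at 37 °C, absorbance was read at 450 nm. Inhibition % was corrected with three blanks (DMSO, no enzyme, DMSO plus buffer). Four concentrations were tested, and IC50 was taken from the inhibition-concentration plot.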

[3] = system: Human immunodeficiency virus 1; assay: Antiviral activity against HIV1 3B infected in human MT4 cells after 5 days; format: functional
Outline: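 MT-4 cells were infected 1 h with HIV-1 (HTLV-IIIB) at TCID50 0.001/cell, resuspended at 1 × 10⁵ cells/ml in RPMI-1640, and cultured 5 days with graded compound concentrations. Infected and uninfected controls had no compound. On day 5, the concentration fully preventing the virus-induced cytopathic effect was read by optical microscopy.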

| Structure (SMILES) | EC50 [1] | CC100 (MT4) | IC50 [2] | IC100 [3] |
| --- | --- | --- | --- | --- |
| O=C(/C=C/c1ccc(O)c(O)c1)O[C@@H]1C[C@](O)(C(=O)O)C[C@@H](OC(=O)/C=C/c2ccc(O)c(O)c2)[C@H]1O | 16 µg/mL (≈ 31 µM) | > 50 µg/mL | 2.3 µg/mL (≈ 4.45 µM) | 12.5 µg/mL |
| O=C(/C=C/c1ccc(O)c(O)c1)O[C@@H]1C[C@@](O)(C(=O)O)C[C@@H](O)[C@@H]1O | 17 µg/mL (≈ 48 µM) |  | 1.5 µg/mL (≈ 4.23 µM) |  |
| CC(=O)Oc1ccc(/C=C/C(=O)O[C@@H]2C=C[C@@]3(C[C@H]2OC(=O)/C=C/c2ccc(OC(C)=O)c(OC(C)=O)c2)OC(C)(C)OC3=O)cc1OC(C)=O | > 50 µg/mL | > 6.25 µg/mL | 6.3 µg/mL (≈ 8.92 µM) |  |
| CC1(C)OC(=O)[C@@]2(C=C[C@@H](O)[C@H](OC(=O)/C=C/c3ccc(O)c(O)c3)C2)O1 | 20 µg/mL (≈ 53.1 µM) | > 100 µg/mL | 1.5 µg/mL (≈ 3.99 µM) | 50 µg/mL |
| CC1(C)OC(=O)[C@@]2(C=C[C@@H](OC(=O)/C=C/c3ccc(O)c(O)c3)[C@H](O)C2)O1 | 18 µg/mL (≈ 47.8 µM) | > 100 µg/mL | 1.3 µg/mL (≈ 3.45 µM) | 50 µg/mL |
| CC[C@H]1OC(=O)[C@]2(C[C@@H](O)[C@H](O)[C@H](OC(=O)/C=C/c3ccc(O)c(O)c3)C2)O1 | 20 µg/mL (≈ 50.7 µM) | > 12.5 µg/mL | 1.1 µg/mL (≈ 2.79 µM) |  |
| CC[C@@H]1OC(=O)[C@]2(C[C@@H](O)[C@H](O)[C@H](OC(=O)/C=C/c3ccc(O)c(O)c3)C2)O1 | 19 µg/mL (≈ 48.2 µM) | > 12.5 µg/mL | 1 µg/mL (≈ 2.54 µM) |  |
| CC1(C)OC(=O)[C@]2(C[C@@H](O)[C@H](O)[C@H](OC(=O)/C=C/c3ccc(O)c(O)c3)C2)O1 | 8 µg/mL (≈ 20.3 µM) | > 50 µg/mL | 1.6 µg/mL (≈ 4.06 µM) | 25 µg/mL |
| COC(=O)[C@@]1(O)C[C@@H](O)[C@H](O)[C@H](OC(=O)/C=C/c2ccc(O)c(O)c2)C1 | 20 µg/mL (≈ 54.3 µM) | > 25 µg/mL | 1.4 µg/mL (≈ 3.8 µM) |  |
| CC(=O)Oc1ccc(/C=C/C(=O)O[C@@H]2C[C@]3(C=C[C@H]2O)OC(C)(C)OC3=O)cc1OC(C)=O | > 50 µg/mL | > 100 µg/mL | 1.8 µg/mL (≈ 3.91 µM) | 50 µg/mL |
| CC(=O)Oc1ccc(/C=C/C(=O)O[C@@H]2C=C[C@@]3(C[C@H]2O)OC(C)(C)OC3=O)cc1OC(C)=O | > 50 µg/mL |  | 2.9 µg/mL (≈ 6.3 µM) |  |
| O=C(/C=C/c1ccc(O)c(O)c1)O[C@@H]1C=C[C@@](O)(C(=O)O)C[C@H]1OC(=O)/C=C/c1ccc(O)c(O)c1 | 11 µg/mL (≈ 22.1 µM) | > 25 µg/mL | 1.9 µg/mL (≈ 3.81 µM) | 6.25 µg/mL |
| CC1(C)OC(=O)[C@@]2(C=C[C@@H](O)[C@H](O)C2)O1 | > 50 µg/mL | > 100 µg/mL | > 100 µg/mL |  |
| CC1(C)OC(=O)[C@@]2(C=C[C@@H](OC(=O)/C=C/c3ccc(O)c(O)c3)[C@H](OC(=O)/C=C/c3ccc(O)c(O)c3)C2)O1 | 20 µg/mL (≈ 37.1 µM) | > 25 µg/mL | 2 µg/mL (≈ 3.71 µM) |  |
| O=C(/C=C/c1ccc(O)c(O)c1)O[C@@H]1C[C@](O)(C(=O)O)C=C[C@H]1O | 16 µg/mL (≈ 47.6 µM) | > 25 µg/mL | 0.5 µg/mL (≈ 1.49 µM) |  |
| CCC1(CC)OC(=O)[C@]2(C[C@@H](O)[C@H](O)[C@H](OC(=O)/C=C/c3ccc(O)c(O)c3)C2)O1 | 29 µg/mL (≈ 68.7 µM) | > 25 µg/mL | 2 µg/mL (≈ 4.73 µM) |  |
| CCCCC1(CCCC)OC(=O)[C@]2(C[C@@H](O)[C@H](O)[C@H](OC(=O)/C=C/c3ccc(O)c(O)c3)C2)O1 | 22 µg/mL (≈ 46 µM) | > 25 µg/mL | 2 µg/mL (≈ 4.18 µM) |  |
| CCCCCC1(CCCCC)OC(=O)[C@]2(C[C@@H](O)[C@H](O)[C@H](OC(=O)/C=C/c3ccc(O)c(O)c3)C2)O1 | 28 µg/mL (≈ 55.3 µM) | > 12.5 µg/mL | 2.9 µg/mL (≈ 5.72 µM) |  |
| CCCC1(CCC)OC(=O)[C@]2(C[C@@H](O)[C@H](O)[C@H](OC(=O)/C=C/c3ccc(O)c(O)c3)C2)O1 | 30 µg/mL (≈ 66.6 µM) | > 25 µg/mL | 2 µg/mL (≈ 4.44 µM) |  |
| CC1(C)O[C@H]2C=C[C@@]3(C[C@H]2O1)OC(C)(C)OC3=O | > 50 µg/mL | > 100 µg/mL | 90 µg/mL (≈ 354 µM) |  |
| O=C(/C=C/c1ccc(O)c(O)c1)O[C@@H]1C=C[C@@](O)(C(=O)O)C[C@H]1O | 15 µg/mL (≈ 44.6 µM) | > 25 µg/mL | 0.7 µg/mL (≈ 2.08 µM) |  |
| CC1(C)O[C@H]2[C@H](O)C[C@@]3(C[C@H]2O1)OC(C)(C)OC3=O [QUINIC ACID BISACETONIDE] | > 50 µg/mL | > 100 µg/mL | > 100 µg/mL |  |
